In ChEMBL document CHEMBL5058577, “EUbOPEN Chemogenomics Library 2 (Multiplex)” (2022):

System: U2OS
Assay: Multiplex assay against U2OS
Type: toxicity, cell-based
Conditions: human
Summary of the method: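 Tubulin, mitochondrial-mass and membrane-permeability phenotypes are per cents of healthy-nucleus cells. Cells were gated by CellPathfinder machine learning into Hoechst high-intensity objects or normal cells, normal cells into healthy, pyknosed or fragmented nuclei, and pyknosed cells into mitotic or apoptotic. Before that, live cells stained at seeding with Hoechst33342, BioTracker Green Microtubule Cytoskeleton Dye, MitoTracker Red and Annexin V Alexa Fluor 680 were imaged on a CQ1 microscope at 37°C and 5% CO2 after compound addition.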

[1] = 12 h, 1 µM, compound concentration 1 uM, replicate 1
[2] = 12 h, 1 µM, compound concentration 1 uM, replicate 2
[3] = 12 h, 10 µM, compound concentration 10 uM, replicate 1
[4] = 12 h, 10 µM, compound concentration 10 uM, replicate 2
[5] = 24 h, 1 µM, compound concentration 1 uM, replicate 1
[6] = 24 h, 1 µM, compound concentration 1 uM, replicate 2
[7] = 24 h, 10 µM, compound concentration 10 uM, replicate 1
[8] = 24 h, 10 µM, compound concentration 10 uM, replicate 2
[9] = 48 h, 1 µM, compound concentration 1 uM, replicate 1
[10] = 48 h, 1 µM, compound concentration 1 uM, replicate 2
[11] = 48 h, 10 µM, compound concentration 10 uM, replicate 1
[12] = 48 h, 10 µM, compound concentration 10 uM, replicate 2

For CN1CCN2c3ccccc3Cc3ccccc3C2C1.Cl (stereo not drawn) [MIANSERIN HYDROCHLORIDE], the “Population Apoptotic (%)” value [1] was 91%, the “Population Fragmented Nuclei (%)” value [1] was 35% and the “Population Healthy Nuclei (%)” value [1] was 56%. The “Population Hoechst High Intensity Objects (%)” value [1] was 3%, the “Population Membrane Permeable-Phenotype (%)” value [1] was 7% and the “Population Mitochondria Different-Phenotype (%)” value [1] was 4%. The “Population Mitotic Cells (%)” value [1] was 8%, the “Population Normal (%)” value [1] was 96% and the “Population Pyknosed Nuclei (%)” value [1] was 7%. For the same molecule, the “Population Tubulin-Different-Phenotype (%)” value [1] was 5%, the “Total Cell Count” value [1] was 162 and the “Population Apoptotic (%)” value [2] was 83%. For the same molecule, the “Population Fragmented Nuclei (%)” value [2] was 16%, the “Population Healthy Nuclei (%)” value [2] was 77% and the “Population Hoechst High Intensity Objects (%)” value [2] was 1%. For the same molecule, the “Population Membrane Permeable-Phenotype (%)” value [2] was 3%, the “Population Mitochondria Different-Phenotype (%)” value [2] was 3% and the “Population Mitotic Cells (%)” value [2] was 16%. The “Population Normal (%)” value [2] was 98%, the “Population Pyknosed Nuclei (%)” value [2] was 5% and the “Population Tubulin-Different-Phenotype (%)” value [2] was 2%. For the same molecule, the “Total Cell Count” value [2] was 109, the “Population Apoptotic (%)” value [3] was 78% and the “Population Fragmented Nuclei (%)” value [3] was 23%. The “Population Healthy Nuclei (%)” value [3] was 68%, the “Population Hoechst High Intensity Objects (%)” value [3] was 2% and the “Population Membrane Permeable-Phenotype (%)” value [3] was 7%. For the same molecule, the “Population Mitochondria Different-Phenotype (%)” value [3] was 3%, the “Population Mitotic Cells (%)” value [3] was 21% and the “Population Normal (%)” value [3] was 97%. The “Population Pyknosed Nuclei (%)” value [3] was 8%, the “Population Tubulin-Different-Phenotype (%)” value [3] was 4% and the “Total Cell Count” value [3] was 277. For the same molecule, the “Population Apoptotic (%)” value [4] was 86%, the “Population Fragmented Nuclei (%)” value [4] was 12% and the “Population Healthy Nuclei (%)” value [4] was 77%. For the same molecule, the “Population Hoechst High Intensity Objects (%)” value [4] was 1%, the “Population Membrane Permeable-Phenotype (%)” value [4] was 1% and the “Population Mitochondria Different-Phenotype (%)” value [4] was 2%. For the same molecule, the “Population Mitotic Cells (%)” value [4] was 13%, the “Population Normal (%)” value [4] was 98% and the “Population Pyknosed Nuclei (%)” value [4] was 10%. The “Population Tubulin-Different-Phenotype (%)” value [4] was 0%, the “Total Cell Count” value [4] was 152 and the “Population Apoptotic (%)” value [5] was 88%. The “Population Fragmented Nuclei (%)” value [5] was 34%, the “Population Healthy Nuclei (%)” value [5] was 56% and the “Population Hoechst High Intensity Objects (%)” value [5] was 1%. For the same molecule, the “Population Membrane Permeable-Phenotype (%)” value [5] was 6%, the “Population Mitochondria Different-Phenotype (%)” value [5] was 1% and the “Population Mitotic Cells (%)” value [5] was 11%. For the same molecule, the “Population Normal (%)” value [5] was 98%, the “Population Pyknosed Nuclei (%)” value [5] was 8% and the “Population Tubulin-Different-Phenotype (%)” value [5] was 4%. The “Total Cell Count” value [5] was 197, the “Population Apoptotic (%)” value [6] was 75% and the “Population Fragmented Nuclei (%)” value [6] was 23%. For the same molecule, the “Population Healthy Nuclei (%)” value [6] was 70%, the “Population Hoechst High Intensity Objects (%)” value [6] was 2% and the “Population Membrane Permeable-Phenotype (%)” value [6] was 4%. For the same molecule, the “Population Mitochondria Different-Phenotype (%)” value [6] was 3%, the “Population Mitotic Cells (%)” value [6] was 25% and the “Population Normal (%)” value [6] was 97%. For the same molecule, the “Population Pyknosed Nuclei (%)” value [6] was 5%, the “Population Tubulin-Different-Phenotype (%)” value [6] was 3% and the “Total Cell Count” value [6] was 142. For the same molecule, the “Population Apoptotic (%)” value [7] was 69%, the “Population Fragmented Nuclei (%)” value [7] was 21% and the “Population Healthy Nuclei (%)” value [7] was 68%. For the same molecule, the “Population Hoechst High Intensity Objects (%)” value [7] was 1%, the “Population Membrane Permeable-Phenotype (%)” value [7] was 9% and the “Population Mitochondria Different-Phenotype (%)” value [7] was 2%. The “Population Mitotic Cells (%)” value [7] was 30%, the “Population Normal (%)” value [7] was 98% and the “Population Pyknosed Nuclei (%)” value [7] was 10%. The “Population Tubulin-Different-Phenotype (%)” value [7] was 2%, the “Total Cell Count” value [7] was 319 and the “Population Apoptotic (%)” value [8] was 93%. For the same molecule, the “Population Fragmented Nuclei (%)” value [8] was 13%, the “Population Healthy Nuclei (%)” value [8] was 77% and the “Population Hoechst High Intensity Objects (%)” value [8] was 2%. For the same molecule, the “Population Membrane Permeable-Phenotype (%)” value [8] was 7%, the “Population Mitochondria Different-Phenotype (%)” value [8] was 3% and the “Population Mitotic Cells (%)” value [8] was 6%. The “Population Normal (%)” value [8] was 97%, the “Population Pyknosed Nuclei (%)” value [8] was 8% and the “Total Cell Count” value [8] was 183. The “Population Apoptotic (%)” value [9] was 78%, the “Population Fragmented Nuclei (%)” value [9] was 28% and the “Population Healthy Nuclei (%)” value [9] was 65%. For the same molecule, the “Population Hoechst High Intensity Objects (%)” value [9] was 2%, the “Population Membrane Permeable-Phenotype (%)” value [9] was 5% and the “Population Mitochondria Different-Phenotype (%)” value [9] was 2%. For the same molecule, the “Population Mitotic Cells (%)” value [9] was 21%, the “Population Normal (%)” value [9] was 97% and the “Population Pyknosed Nuclei (%)” value [9] was 5%. The “Population Tubulin-Different-Phenotype (%)” value [9] was 4%, the “Total Cell Count” value [9] was 269 and the “Population Fragmented Nuclei (%)” value [10] was 19%. For the same molecule, the “Population Healthy Nuclei (%)” value [10] was 71%, the “Population Hoechst High Intensity Objects (%)” value [10] was 1% and the “Population Membrane Permeable-Phenotype (%)” value [10] was 4%. The “Population Mitochondria Different-Phenotype (%)” value [10] was 3%, the “Population Normal (%)” value [10] was 98% and the “Population Pyknosed Nuclei (%)” value [10] was 9%. For the same molecule, the “Population Tubulin-Different-Phenotype (%)” value [10] was 2%, the “Total Cell Count” value [10] was 206 and the “Population Apoptotic (%)” value [11] was 91%. For the same molecule, the “Population Fragmented Nuclei (%)” value [11] was 18%, the “Population Healthy Nuclei (%)” value [11] was 71% and the “Population Hoechst High Intensity Objects (%)” value [11] was 4%. The “Population Membrane Permeable-Phenotype (%)” value [11] was 4%, the “Population Mitochondria Different-Phenotype (%)” value [11] was 2% and the “Population Mitotic Cells (%)” value [11] was 8%. For the same molecule, the “Population Normal (%)” value [11] was 95%, the “Population Pyknosed Nuclei (%)” value [11] was 9% and the “Population Tubulin-Different-Phenotype (%)” value [11] was 1%. For the same molecule, the “Total Cell Count” value [11] was 397, the “Population Apoptotic (%)” value [12] was 87% and the “Population Fragmented Nuclei (%)” value [12] was 15%. For the same molecule, the “Population Healthy Nuclei (%)” value [12] was 73%, the “Population Hoechst High Intensity Objects (%)” value [12] was 2% and the “Population Mitochondria Different-Phenotype (%)” value [12] was 3%. For the same molecule, the “Population Mitotic Cells (%)” value [12] was 12%, the “Population Normal (%)” value [12] was 97% and the “Population Pyknosed Nuclei (%)” value [12] was 11%. For the same molecule, the “Population Tubulin-Different-Phenotype (%)” value [12] was 2% and the “Total Cell Count” value [12] was 285.
